As usually defined, the AUC(0-inf) is the area under the concentration-time curve extrapolated to infinity. By AUC(0-t) is commonly meant exposure summed from dosing to a finite time, without extrapolation to infinity. By Cmax is commonly meant the maximum level reached in the sampled fluid or tissue. What is called MRT is a mean duration of stay, worked out from the concentration-time curve. One may read the Tmax as the time at which the peak concentration occurs. By half-life is commonly meant the time in which the quantity being followed falls by half. Lower therefore signals rapid decline.

We go through two molecules from article PMC10580252 (Experimental and Therapeutic Medicine, 2023).

For data set [1], the system named is Hep3B-luc in situ transplanted tumours. Put plainly: Antitumour activity in Hep3B-luc orthotopic xenograft model. It is filed as in vivo, BALB/c nude mice. The following applies: intragastric 50 mg/kg ART once daily for 24 days, n=3. In a few lines: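 Female BALB/c nude mice, 6-8 weeks, received 3x10^6 Hep3B-luc cells in 0.02 ml PBS:Matrigel (1:1) in the left hepatic lobe. They were randomized into four groups (including untreated control) once tumour fluorescence reached ~10^7. Test formulations were given intragastrically once daily for 24 days. Tumour signal and body weight were measured twice weekly. Inhibition = (ROIcontrol−ROIdrug)/ROIcontrol ×100% from mean tumour signals.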

Data set [2] in a line: Pharmacokinetics studies in rats. It counts as in vivo. The following applies: male, SD, rat, plasma, po, 50 mg/kg.
Data set [3] can be described thus: Hepatoma-targeted and bio-distribution detection. It counts as in vivo, BALB/c nude mice. The following applies: tumour model mice, intragastric NR 20 mg/kg.
Data set [4] has as its system A549 cells. Nature of the data set: Cellular uptake of NR-labelled NPs, flow cytometry. It is filed as cell-based. The following applies: A549, NR 50 µg/ml, 0.5, 1 or 4 h. In a few lines: (§1)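 Cells were seeded at 2x10^5 per well and cultured 24 h. They were co-incubated with Nile red-labelled nanoparticles at equal Nile red 50 µg/ml, then washed thrice with cold PBS and incubated a further 0.5, 1 or 4 h. Intracellular fluorescence was read by flow cytometry. Controls were untreated cells, free Nile red, and Nile red in unmodified PEG-PLGA nanoparticles.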
(In general: A flow cytometer gives signals particle by particle.)

The test system of data set [5] is HepG2 cells. Put plainly: Cellular uptake of NR-labelled NPs, flow cytometry. It is filed as cell-based. The following applies: HepG2, NR 50 µg/ml, 0.5, 1 or 4 h. In a few lines:
as §1

In the case of `C[C@H]1[C@H](OC(=O)CCC(=O)O)O[C@@H]2O[C@@]3(C)CC[C@H]4[C@H](C)CC[C@@H]1[C@@]24OO3` [ART, Artesunate], in data set [1], the “Bioluminescence (ROI) (PG-21)” value is listed as 4.49±0.55 x10^9 photons/sec. In data set [2], this molecule came in with an AUC(0-inf) of 2540 ng·h/mL, an AUC(0-t) of 2540 ng·h/mL, a Cmax of 4580 ng/mL and an MRT of 30 min. In data set [2], the Tmax worked out at 15 min and the half-life is 15 min.
As to `CCN(CC)c1ccc2nc3c4ccccc4c(=O)cc-3oc2c1` [NR, Nile red], the “In vivo NR fluorescence in whole body and liver” value in data set [3] is recorded as “lower fluorescence levels at 2 h”. The “Cellular fluorescence (uptake)” value in data set [4] and in data set [5] was “little fluorescence” in each case.
